Experimental findings from ChEMBL document CHEMBL1144486, “Synthesis, biological activity and molecular modelling of new trisubstituted 8-azaadenines with high affinity for A1 adenosine receptors” (Eur J Med Chem, 2007) are described below.

Molecules are shown by their SMILES. pKi: −log10 of the molar value. Bounds are passed on as bounds.

In one test the target is T1, Adenosine receptor A1 (Bos taurus, UniProt P28190).
T1 sequence (P28190 whole entry): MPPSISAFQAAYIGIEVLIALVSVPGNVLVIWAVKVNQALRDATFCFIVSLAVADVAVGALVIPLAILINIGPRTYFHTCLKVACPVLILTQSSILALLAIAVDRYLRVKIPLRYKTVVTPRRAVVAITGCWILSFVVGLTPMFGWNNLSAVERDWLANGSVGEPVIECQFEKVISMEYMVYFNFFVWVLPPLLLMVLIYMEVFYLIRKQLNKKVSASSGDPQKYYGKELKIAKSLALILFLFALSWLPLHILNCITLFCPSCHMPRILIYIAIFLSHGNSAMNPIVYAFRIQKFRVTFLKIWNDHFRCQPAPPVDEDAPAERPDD
In words: Displacement of [3H]DPCPX from bovine cerebral cortex adenosine A1 receptor. Format: tissue-based. In outline:
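Nonspecific binding defined with CPA. Reaction stopped by dilution with ice-cold 50 mM Tris-HCl, then GF/C filtration and three washes. Bound radioactivity counted by liquid scintillation. Each test repeated until at least three consistent results were obtained and averaged for Ki.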
Background: In a radioligand displacement assay an active substance lowers the binding of a labelled ligand.

Test [1] has as its target Adenosine receptor A2a (Homo sapiens) (UniProt P29274). In words: Displacement of [3H]ZM-241385 from human recombinant adenosine A2A receptor expressed in CHO cells at 1 uM. Format: cell-based. In short, it runs like this:
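Membranes from CHO cells expressing recombinant human A2A receptor incubated 120 min at 25 °C with 4 nM [3H]ZM241385 and a single compound concentration, in duplicate, in Tris-HCl buffer. Nonspecific binding defined with NECA. Percent inhibition of specific binding recorded.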

In test [2] the target is T2, Adenosine receptor A3 (Homo sapiens) (UniProt P0DMS8).
T2 sequence (whole entry): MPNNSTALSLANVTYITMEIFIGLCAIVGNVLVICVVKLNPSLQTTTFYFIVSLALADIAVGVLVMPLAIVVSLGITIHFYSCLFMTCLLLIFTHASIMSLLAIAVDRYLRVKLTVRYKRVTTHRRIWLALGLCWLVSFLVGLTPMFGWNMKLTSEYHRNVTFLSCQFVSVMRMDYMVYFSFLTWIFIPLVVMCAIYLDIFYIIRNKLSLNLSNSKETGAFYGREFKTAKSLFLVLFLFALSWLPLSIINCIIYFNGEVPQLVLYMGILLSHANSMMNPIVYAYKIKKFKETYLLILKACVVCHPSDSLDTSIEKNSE
Kind of test: Displacement of [3H]NECA from human recombinant adenosine A3 receptor expressed in CHO cells at 1 uM. It is filed as cell-based. In outline:
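Membranes from CHO cells expressing recombinant human A3 receptor incubated 120 min at 25 °C with 6 nM [3H]NECA and a single compound concentration, in duplicate, in Tris-HCl buffer. Nonspecific binding defined with R-PIA. Percent inhibition of specific binding recorded.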

Sequence of Adenosine receptor A2a (Homo sapiens) (P29274 whole entry): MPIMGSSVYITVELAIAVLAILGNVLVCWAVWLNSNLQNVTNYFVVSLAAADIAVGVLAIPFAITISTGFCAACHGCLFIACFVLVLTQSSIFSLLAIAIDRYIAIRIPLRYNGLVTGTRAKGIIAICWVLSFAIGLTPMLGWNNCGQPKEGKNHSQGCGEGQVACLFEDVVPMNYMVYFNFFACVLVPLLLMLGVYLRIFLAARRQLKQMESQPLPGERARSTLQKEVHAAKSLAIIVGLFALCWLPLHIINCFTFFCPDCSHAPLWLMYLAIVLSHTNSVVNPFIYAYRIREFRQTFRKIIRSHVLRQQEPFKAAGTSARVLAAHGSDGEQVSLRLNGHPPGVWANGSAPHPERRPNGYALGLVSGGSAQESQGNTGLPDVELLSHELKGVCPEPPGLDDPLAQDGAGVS

As a reminder, the pKi is the Ki on a negative log10 scale, so that one unit is a factor of ten. Read a low pKi as a large Ki. What is called inhibition is the relative decrease from the control value, in per cent. At Adenosine receptor A1, `CCCCNc1nc(-c2ccccc2)nc2c1nnn2Cc1ccccc1` gave a pKi of 7.96. In addition, the inhibition in test [1] and in test [2] was < 50% in each case.

For the compound `c1ccc(Cn2nnc3c(NC4CCCC4)nc(-c4ccccc4)nc32)cc1`, the pKi at Adenosine receptor A1 is 7.96. Besides, the inhibition in test [1] and in test [2] was < 50% in each case.

For `CNc1nc(-c2ccccc2)nc2c1nnn2Cc1ccccc1Cl`, the pKi on Adenosine receptor A1 was 6.72. Further, the inhibition in test [1] and in test [2] was < 50% throughout.

Take `CCCCCCNc1nc(-c2ccccc2)nc2c1nnn2Cc1ccccc1`: the negative logarithm of the Ki (pKi) at Adenosine receptor A1 was 7.88. Also, the inhibition in test [1] and in test [2] was < 50% in each case.

For `Clc1ccccc1Cn1nnc2c(NC3CCCC3)nc(-c3ccccc3)nc21`, the pKi at Adenosine receptor A1 is 8.05. Further, the inhibition in test [1] and in test [2] was < 50% each time.

In the case of `FC(F)(F)c1ccccc1Cn1nnc2c(NC3CC3)nc(-c3ccccc3)nc21`, on Adenosine receptor A1, the pKi was 8.11. Further, the inhibition in test [1] and in test [2] was < 50% each time.

Consider `OCCNc1nc(-c2ccccc2)nc2c1nnn2Cc1ccccc1Cl`, for which the pKi at Adenosine receptor A1 is 6.94. The inhibition in test [1] and in test [2] was < 50% throughout.

For `OCCCNc1nc(-c2ccccc2)nc2c1nnn2Cc1ccccc1Cl`, on Adenosine receptor A1, the pKi is 7.48. Besides, the inhibition in test [1] and in test [2] was < 50% in each case.

`OCCCNc1nc(-c2ccccc2)nc2c1nnn2Cc1ccccc1C(F)(F)F` gave a pKi at Adenosine receptor A1 of 6.83. Besides, the inhibition in test [1] and in test [2] was < 50% throughout.

Consider `OCCCNc1nc(-c2ccccc2)nc2c1nnn2Cc1ccccc1F`, for which the pKi on Adenosine receptor A1 is 8.43. Besides, the inhibition in test [1] and in test [2] was < 50% each time.

For `CNc1nc(-c2ccccc2)nc2c1nnn2Cc1ccccc1`, on Adenosine receptor A1, the pKi is 6.45. For the same compound, the inhibition in test [1] and in test [2] was < 50% in each case.

`c1ccc(Cn2nnc3c(NC4CCC4)nc(-c4ccccc4)nc32)cc1` gave a pKi at Adenosine receptor A1 of 8.30. The inhibition in test [1] and in test [2] was < 50% throughout.

For `CCCCCCNc1nc(-c2ccccc2)nc2c1nnn2Cc1ccccc1F`, the pKi at Adenosine receptor A1 was 7.60. For the same compound, the inhibition in test [1] and in test [2] was < 50% in each case.

Regarding `CC(O)CNc1nc(-c2ccccc2)nc2c1nnn2Cc1ccccc1C(F)(F)F` (stereo not given), the inhibition in test [1] and in test [2] was < 50% each time.

`Clc1ccccc1Cn1nnc2c(NC3CC3)nc(-c3ccccc3)nc21` had a pKi on Adenosine receptor A1 of 7.96. For the same compound, the inhibition in test [1] and in test [2] was < 50% throughout.

`OCCCNc1nc(-c2ccccc2)nc2c1nnn2Cc1ccccc1`: the pKi at Adenosine receptor A1 is 7.67. The inhibition in test [1] and in test [2] was < 50% throughout.

With `CCNc1nc(-c2ccccc2)nc2c1nnn2Cc1ccccc1`, the pKi on Adenosine receptor A1 was 7.04. The inhibition in test [1] and in test [2] was < 50% in each case.

In the case of `CCNc1nc(-c2ccccc2)nc2c1nnn2Cc1ccccc1F`, the pKi at Adenosine receptor A1 is 7.96. Besides, the inhibition in test [1] and in test [2] was < 50% throughout.

`OCCNc1nc(-c2ccccc2)nc2c1nnn2Cc1ccccc1C(F)(F)F`: the inhibition in test [1] and in test [2] was < 50% each time.

Take `CCCCNc1nc(-c2ccccc2)nc2c1nnn2Cc1ccccc1Cl`: at Adenosine receptor A1, the pKi is 7.10. Also, the inhibition in test [1] and in test [2] was < 50% each time.

The compound `CCCCCCNc1nc(-c2ccccc2)nc2c1nnn2Cc1ccccc1Cl` gave a pKi on Adenosine receptor A1 of 7.51. Further, the inhibition in test [1] and in test [2] was < 50% each time.

Turning to `Clc1ccccc1Cn1nnc2c(NC3CCCCC3)nc(-c3ccccc3)nc21`, on Adenosine receptor A1, the pKi is 7.47. Moreover, the inhibition in test [1] and in test [2] was < 50% in each case.

On to `Clc1ccccc1Cn1nnc2c(NC3CCC3)nc(-c3ccccc3)nc21`, for which the pKi on Adenosine receptor A1 was 7.62. For the same compound, the inhibition in test [1] and in test [2] was < 50% in each case.

Take `FC(F)(F)c1ccccc1Cn1nnc2c(NC3CCCCC3)nc(-c3ccccc3)nc21`: at Adenosine receptor A1, the pKi is 8.17. Moreover, the inhibition in test [1] and in test [2] was < 50% in each case.

Take `OCCNc1nc(-c2ccccc2)nc2c1nnn2Cc1ccccc1F`: at Adenosine receptor A1, the pKi was 7.27. The inhibition in test [1] and in test [2] was < 50% throughout.

At Adenosine receptor A1, `CCCNc1nc(-c2ccccc2)nc2c1nnn2Cc1ccccc1F` showed a pKi of 8.49. The inhibition in test [1] and in test [2] was < 50% throughout.

Compound `CCCNc1nc(-c2ccccc2)nc2c1nnn2Cc1ccccc1` had a pKi on Adenosine receptor A1 of 7.43. Further, the inhibition in test [1] and in test [2] was < 50% throughout.

Take `FC(F)(F)c1ccccc1Cn1nnc2c(NC3CCCC3)nc(-c3ccccc3)nc21`: the pKi on Adenosine receptor A1 was 9.22. Moreover, the inhibition in test [1] and in test [2] was < 50% each time.

In the case of `CCCNc1nc(-c2ccccc2)nc2c1nnn2Cc1ccccc1Cl`, the pKi at Adenosine receptor A1 was 7.00. For the same compound, the inhibition in test [1] and in test [2] was < 50% in each case.

As for `Fc1ccccc1Cn1nnc2c(NC3CCCCC3)nc(-c3ccccc3)nc21`, on Adenosine receptor A1, the pKi is 8.94. The inhibition in test [1] and in test [2] was < 50% each time.

Consider `CNc1nc(-c2ccccc2)nc2c1nnn2Cc1ccccc1F`, for which the pKi at Adenosine receptor A1 is 7.60. In addition, the inhibition in test [1] and in test [2] was < 50% throughout.

As to `Fc1ccccc1Cn1nnc2c(NC3CCCC3)nc(-c3ccccc3)nc21`, the pKi on Adenosine receptor A1 was 8.17. Besides, the inhibition in test [1] and in test [2] was < 50% throughout.

On Adenosine receptor A1, `CCCCNc1nc(-c2ccccc2)nc2c1nnn2Cc1ccccc1F` had a pKi of 8.37. The inhibition in test [1] and in test [2] was < 50% throughout.

With `CC(O)CNc1nc(-c2ccccc2)nc2c1nnn2Cc1ccccc1` (stereo not given), the pKi at Adenosine receptor A1 is 8.12. The inhibition in test [1] and in test [2] was < 50% each time.

Turning to `CCCNc1nc(-c2ccccc2)nc2c1nnn2Cc1ccccc1C(F)(F)F`, the inhibition in test [1] and in test [2] was < 50% in each case.

`OCCNc1nc(-c2ccccc2)nc2c1nnn2Cc1ccccc1` had a pKi on Adenosine receptor A1 of 7.42. Further, the inhibition in test [1] and in test [2] was < 50% each time.

As to `CNc1nc(-c2ccccc2)nc2c1nnn2Cc1ccccc1C(F)(F)F`, on Adenosine receptor A1, the pKi was 7.83. Moreover, the inhibition in test [1] and in test [2] was < 50% each time.

For `Fc1ccccc1Cn1nnc2c(NC3CC3)nc(-c3ccccc3)nc21`, the pKi on Adenosine receptor A1 is 7.82. Besides, the inhibition in test [1] and in test [2] was < 50% throughout.

`CC(O)CNc1nc(-c2ccccc2)nc2c1nnn2Cc1ccccc1Cl` (stereo not given) had a pKi on Adenosine receptor A1 of 7.49. Moreover, the inhibition in test [1] and in test [2] was < 50% each time.

For the compound `CCNc1nc(-c2ccccc2)nc2c1nnn2Cc1ccccc1C(F)(F)F`, the inhibition in test [1] and in test [2] was < 50% in each case.

Consider `CCCCCCNc1nc(-c2ccccc2)nc2c1nnn2Cc1ccccc1C(F)(F)F`, for which the inhibition in test [1] and in test [2] was < 50% throughout.

`c1ccc(Cn2nnc3c(NC4CC4)nc(-c4ccccc4)nc32)cc1` had a pKi on Adenosine receptor A1 of 7.95. Besides, the inhibition in test [1] and in test [2] was < 50% throughout.

On Adenosine receptor A1, `CC(O)CNc1nc(-c2ccccc2)nc2c1nnn2Cc1ccccc1F` (stereo not given) showed a pKi of 8.32. Besides, the inhibition in test [1] and in test [2] was < 50% in each case.

At Adenosine receptor A1, `CCCCNc1nc(-c2ccccc2)nc2c1nnn2Cc1ccccc1C(F)(F)F` had a pKi of 8.19. Moreover, the inhibition in test [1] and in test [2] was < 50% throughout.

For `CCNc1nc(-c2ccccc2)nc2c1nnn2Cc1ccccc1Cl`, at Adenosine receptor A1, the pKi is 6.33. The inhibition in test [1] and in test [2] was < 50% throughout.
